Results collected from several papers.
Lines come from different studies, so protocols differ.
Target: Calcium/calmodulin-dependent protein kinase type 1D (CAMK1D, Homo sapiens, UniProt Q8IU85)

Cc1cnc(Nc2ccc(C(=O)N3CCC(N4CCCC4)CC3)cc2)nc1-c1cc2ccccc2s1  remaining binding (binding; competition with immobilised ligand; 1 µM): 8.3%
O=C(NS(=O)(=O)c1ccc(NCC2CCOCC2)c([N+](=O)[O-])c1)c1ccc(N2CCN(Cc3ccc(C(F)(F)F)cc3-c3ccc(Cl)cc3)CC2)cc1Oc1cnc2[nH]ccc2c1  remaining binding (cell-free assay; competition with immobilised ligand; 1 µM): 92%
C[C@@H]1CCN(c2nccc(-c3cnn4ncccc34)n2)C1  remaining binding (binding; 1 µM): 86%
CNC(=O)c1ccc(Nc2ncc(C(F)(F)F)c(NCc3nccnc3N(C)S(C)(=O)=O)n2)cc1  remaining binding (cell-free assay; competition with immobilised ligand; 0.1 µM): 100%
Cc1cnn2ncc(-c3ccnc(N(C)C)n3)c2c1  remaining binding (binding; 1 µM): 100%
FC(F)(F)Oc1cccc(-c2cnc3ccc(-c4ccncc4)nn23)c1  remaining binding (cell-free assay; competition with immobilised ligand; 5 µM): 67%
O=C(NCC1CCOCC1)c1n[nH]cc1NC(=O)c1c(F)cccc1F  remaining binding (binding; competition with immobilised ligand; 1 µM): 96%
COc1ncc2cc3ccccc3nc2c1C#N  remaining binding (cell-free assay; competition with immobilised ligand; 5 µM): 98%
CNC(=O)[C@@H]1CC[C@@H](n2c(-c3ccc4cnccc4c3)nc3ccc(C(=O)NCc4cccc(C(N)=O)c4)cc32)C1  remaining binding (binding; competition with immobilised ligand; 1 µM): 100%
CN(c1nccc(-c2cnn3ncccc23)n1)C1CC1  remaining binding (binding; 1 µM): 100%
COc1cnc(Nc2cccc(S(N)(=O)=O)c2)nc1N1CCN(c2ccccc2)C(=O)C1  remaining binding (binding; competition with immobilised ligand; 1 µM): 99%
CNC(=O)Nc1ccc2c(c1)[C@@]1(CC2)OC(=O)N(CC(=O)N(Cc2ccc(F)cc2)[C@@H](C)C(F)(F)F)C1=O  remaining binding (cell-free assay; competition with immobilised ligand; 1 µM): 100%
O=C(c1ccc(Nc2nccc(-c3cc4ccccc4s3)n2)cc1)N1CCC(N2CCCC2)CC1  remaining binding (binding; competition with immobilised ligand; 1 µM): 31%
CN(C)c1nccc(-c2cnc3ncccn23)n1  remaining binding (binding; 1 µM): 80%
CCc1ccccc1C(=O)Nc1n[nH]c2c(C)c(F)c(C3C(C#N)=C(C)N(C)C(C)=C3C#N)cc12  remaining binding (cell-free assay; competition with immobilised ligand; 1 µM): 87%
N[C@H]1CCN(c2nccc(-c3cnn4ncccc34)n2)C1  remaining binding (binding; 1 µM): 91%
O=C(N[C@H]1CCCCC/C=C\C2C[C@@]2(C(=O)O)NC(=O)[C@@H]2C[C@@H](Oc3ccncc3)CN2C1=O)OC1CCCC1 (stereo partly shown)  remaining binding (cell-free assay; competition with immobilised ligand; 1 µM): 94%
CN(C)c1nccc(-c2cnn3ncccc23)n1  remaining binding (binding; 1 µM): 100%
N#Cc1ccc(Nc2ccc3[nH]c(=O)[nH]c3c2)c(Cl)c1  remaining binding (cell-free assay; competition with immobilised ligand; 1 µM): 92%
O=C(c1ccc(Nc2ncc(Cl)c(-c3cc4ccccc4s3)n2)cc1)N1CCC(N2CCCC2)CC1  remaining binding (binding; competition with immobilised ligand; 1 µM): 29%
O=S(=O)(NC1CCC(c2cc(F)ccc2F)(S(=O)(=O)c2ccc(Cl)cc2)CC1)C(F)(F)F (stereo not shown)  remaining binding (cell-free assay; competition with immobilised ligand; 1 µM): 79%
COc1ccnn2ncc(-c3ccnc(N(C)C)n3)c12  remaining binding (binding; 1 µM): 100%
